TAAR1 ag: human TAAR1 agonists, primary screen, Fluo-8 calcium fluorescence, CHO RD-HGA16 cells; 0.99% of 360,000 active; vehicle wells 0%, saturating PEA agonist 100%; Trace amine-associated receptor 1 (Homo sapiens), Q96RJ0; activation, % at 3 µM;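 active means activation above the mean activation of all test compounds in the run plus 3 SD, cut at about 38% in these data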
Target sequence (Q96RJ0 whole entry, looked up): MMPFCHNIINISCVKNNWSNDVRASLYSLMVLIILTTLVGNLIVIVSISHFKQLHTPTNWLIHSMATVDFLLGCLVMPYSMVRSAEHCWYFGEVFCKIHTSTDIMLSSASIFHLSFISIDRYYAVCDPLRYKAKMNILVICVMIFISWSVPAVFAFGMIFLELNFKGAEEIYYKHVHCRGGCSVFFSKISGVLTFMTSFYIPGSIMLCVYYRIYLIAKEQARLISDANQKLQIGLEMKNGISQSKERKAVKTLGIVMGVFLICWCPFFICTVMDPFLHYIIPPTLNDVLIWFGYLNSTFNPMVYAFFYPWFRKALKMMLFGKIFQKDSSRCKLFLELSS
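Repeats: no replicates (n 1) | Material: CHO-derived RD-HGA16 cells with stable Gα16 and human TAAR1 | Technique: Kinetic Fluo-8 calcium fluorescence | Schedule: 17-24 h seeding, 75 min 37 °C dye, 30 min RT | Evaluation: % activation from peak over basal fluorescence ratio, DMSO-to-PEA scaled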
MC4R ag barr: MC4R agonists recruiting beta-arrestin, primary screen, cell-based, luminescence, agonist arm of biased-ligand search; Melanocortin receptor 4 (Homo sapiens), P32245; U2OS MC4R beta-arrestin complementation; percent of melanotan II response, DMSO zero; activation, % at 8.9 µM; 0.98% of 360,000 active; AID 540308, 2011;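 active means activation above a per-plate cutoff, the mean activation of sample wells on that plate plus 3 SD, cut at about 8% in these data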
TAAR1 antagonist: human TAAR1 antagonists, primary screen, Fluo-8 calcium fluorescence, CHO RD-HGA16 cells; inhibition, % at 3 µM; 1.5% of 360,000 active; Trace amine-associated receptor 1 (Homo sapiens), Q96RJ0; AID 624466, 2012; antagonist;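 active means inhibition above a per-plate cutoff, the mean inhibition of test compounds on that plate plus 3 SD, cut at about 49% in these data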;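 further: 0% = DMSO plus EC80 beta-PEA response and 100% = DMSO alone without agonist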
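Assay system: CHO-derived RD-HGA16 cells stably expressing human TAAR1 plus Gα16. Timing: 140 s kinetic read after compound, 140 s after agonist. Technique: kinetic Fluo-8 calcium fluorescence measurement. Measure: % inhibition of agonist calcium response.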
Beta2AR agonist: beta2AR agonists driving receptor internalization, primary screen, cell-based, FAP fluorogen, flow cytometry; Am2.2-beta2AR cells; response, % (concentration not given with the values); 0.43% of 340,000 active; AID 504454, 2011;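 active means response above a set limit, near 3 SD of response in nonfluorescent compounds, cut at about 42% in these data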
Target sequence (P07550 whole entry, looked up): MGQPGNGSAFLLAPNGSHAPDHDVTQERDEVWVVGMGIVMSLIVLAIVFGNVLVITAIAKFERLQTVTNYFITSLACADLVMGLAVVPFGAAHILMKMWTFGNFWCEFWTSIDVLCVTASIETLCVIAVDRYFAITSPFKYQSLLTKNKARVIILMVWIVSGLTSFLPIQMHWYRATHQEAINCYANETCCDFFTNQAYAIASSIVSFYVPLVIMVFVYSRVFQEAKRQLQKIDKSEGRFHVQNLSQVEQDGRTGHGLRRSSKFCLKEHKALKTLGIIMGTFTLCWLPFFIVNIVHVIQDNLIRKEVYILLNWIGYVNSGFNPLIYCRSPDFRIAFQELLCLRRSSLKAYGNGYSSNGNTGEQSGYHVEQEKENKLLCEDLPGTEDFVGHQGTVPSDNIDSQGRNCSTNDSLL
HTR2A ag: mouse Htr2a agonists via beta-arrestin recruitment, primary screen, cell-based, luminescence; 5-hydroxytryptamine receptor 2A (Mus musculus), P35363; CHO-K1 mHTR2A beta-arrestin complementation; percent of 30 µM serotonin response; activation, % at 7.6 µM; 0.66% of 360,000 active;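 active means activation above a run cutoff, the mean activation of all tested compounds plus 3 SD, cut at about 14% in these data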;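 further: 0% = plate median of compound wells and 100% = 30 µM serotonin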
MC4R antag cAMP: MC4R antagonists of cAMP signaling, primary screen, cell-based, TR-FRET, antagonist arm of biased-ligand search | Melanocortin receptor 4 (Homo sapiens), P32245 | inhibition, % at 6.5 µM | 0.48% of 360,000 active | MC4R-expressing cells, MTII-stimulated cAMP, LANCE TR-FRET | AID 540295, 2011;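 active means inhibition above its plate's cutoff, the mean of tested wells on that plate plus 3 SD, cut at about 29% in these data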;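 further: 0% = Melanotan II alone and 100% = Melanotan II plus saturating MCL0020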
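material = U2OS cells stably expressing human melanocortin 4 receptor (MC4R) | also added = Melanotan II challenge | dosing = single nominal compound dose of 6.5 µM | detection = TR-FRET with Eu-cAMP and labeled anti-cAMP, 671 nm | replication = singlicate | timing = compound 30 min, challenge 1 h, detection 1 h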
cAMP nonselect: nonselective cAMP signaling inhibitors, parental cells, counter-screen for MC4R biased antagonist project, cell-based, TR-FRET, U2OS, forskolin, triplicate | shares compounds with MC4R antag cAMP | LANCE TR-FRET | inhibition, % at 6.5 µM | 26% of 1,600 active | AID 602193, 2012;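 active means mean inhibition over triplicates above the low-control well mean plus 3 SD, set per campaign, cut at about 13% in these data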;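 further: signal is single emission at 671 nm which falls as cellular cAMP rises; 0% = forskolin-stimulated wells and 100% = buffer without forskolin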
MC4R antag conf: MC4R cAMP antagonists, retest, confirmation, cell-based, TR-FRET; MC4R-expressing cells, MTII-stimulated cAMP; shares compounds with MC4R antag cAMP; 27% of 1,600 active; AID 602195, 2012; inhibition, % at 6.5 µM; in the data active means inhibition above about 29%;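 further: 0% = agonist stimulated wells alone and 100% = agonist stimulated wells plus saturating reference antagonist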
MOR ag counter: OPRM1 agonists via beta-arrestin recruitment, confirmation, counter-screen for mouse HTR2A agonist project, cell-based, luminescence, single concentration; activation, % at 9.3 µM; shares compounds with HTR2A ag; U2OS OPRM1 beta-arrestin PathHunter; DMSO 0%, DAMGO 9.3 µM 100%; AID 624380, 2012; 5.3% of 2,300 active;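 active means mean activation above the mean of DMSO-only wells plus 3 SD, cut at about 0.5% in these data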
HTR2A ag conf: mouse HTR2A agonists, beta-arrestin recruitment, confirmation, cell-based, luminescence, CHO-K1 PathHunter, triplicate; shares compounds with HTR2A ag; DMSO 0%, 30 µM serotonin 100%; activation, % at 7.6 µM; 19% of 2,300 active;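 active means mean activation across triplicates above the hit threshold derived in the original primary screen, cut at about 15% in these data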
TAAR1 nonsel count: nonselective antagonists in TAAR1 counter-screen cells, counter-screen for hTAAR1 antagonist project, cell-based, fluorescence, calcium; shares compounds with TAAR1 antagonist; counterscreen cell line, antagonist mode; inhibition, % at 3 µM; 77% of 2,400 active; in the data active means inhibition above about 22%;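 further: CHO-Ga16 host cells stimulated with ATP at an EC80 level; 0% = agonist EC80 plus vehicle and 100% = vehicle without agonist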
TAAR1 antag conf: human TAAR1 antagonists, retest of hits, confirmation, cell-based, fluorescence | shares compounds with TAAR1 antagonist | TAAR1-expressing cells, fluorescence antagonist read-out | inhibition, % at 3 µM | 40% of 2,400 active | AID 651785, 2012; in the data active means inhibition above about 49%;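 further: CHO-Ga16 host cells challenged with agonist PEA near its EC80; 0% = agonist at EC80 plus vehicle and 100% = vehicle with no agonist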
Ga16 nonsel ag: calcium activation in Ga16-expressing cells, counter-screen for TAAR1 antagonist project, cell-based, fluorescence; agonist counterscreen; activation, % at 3 µM; 18% of 2,400 active; AID 651953, 2012; shares compounds with TAAR1 antagonist; in the data active means activation above about 12%;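 further: 0% = vehicle wells and 100% = saturating stimulus response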
TAAR1 ag count: TAAR1 activation by candidate antagonists – cell-based, fluorescence, counter-screen for TAAR1 antagonist project. shares compounds with TAAR1 antagonist. hTAAR1 cell line, agonist mode. activation, % at 3 µM. 2% of 2,400 active. AID 651955, 2012; in the data active means activation above about 37%;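 further: CHO cells stably expressing TAAR1 with calcium dye readout; 0% = DMSO vehicle and 100% = full agonist response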
An asterisk follows results filed as active; x = no result given. In the library only some 4.3% were active in any assay of this set; here they are far more common.

SMILES | TAAR1 ag | MC4R ag barr | TAAR1 antagonist | Beta2AR agonist | HTR2A ag | MC4R antag cAMP | cAMP nonselect | MC4R antag conf | TAAR1 nonsel count | TAAR1 antag conf | Ga16 nonsel ag | TAAR1 ag count | others
CCC1S/C(=N/N=C/c2cccs2)NC1=O (centres undefined) | 2 | -1 | 1 | 1 | -4 | -1 | x | x | x | x | x | x
CCCCNc1c(-c2ccc(OC)c(SC(C)CC)c2)nc2ccc(C)cn12 (centres undefined) | 19 | 1 | 91* | 39 | 2 | 36* | 22* | 48* | 46* | 58* | 8 | 9
O=C1C2C(c3ccccc3)(C(=O)N1c1ccc(Cl)cc1)C2(c1ccccc1)c1ccccc1 (centres undefined) | 3 | 1 | 62* | 3 | 7 | 38* | -7 | -6 | 16 | 35 | 4 | 13
Cc1ccccc1CN1[C@@H](C)[C@H](c2ccccc2)Oc2cccc(NCCc3ccccc3)c2S1(=O)=O | 31 | x | -2 | x | x | x | x | x | x | x | x | x
COCCNc1nc(Oc2ccc(NC(C)=O)cc2)c2sc(-c3ccccc3)cc2n1 | 8 | 6 | 55* | x | -1 | 47* | -2 | 8 | 52* | 50* | 9 | 8
Cc1c(NC(=O)CSC(=S)N2CCCC2)c(=O)n(-c2ccccc2)n1C | 1 | -3 | -22 | 5 | 0 | 2 | x | x | x | x | x | x
CC(C)(C)OC(=O)N1CCC(NC(=O)c2nc[nH]c2C(=O)NCC(=O)OCc2ccccc2)CC1 | 25 | -1 | 70* | 16 | 21* | 34* | 9 | 8 | 31* | 59* | 11 | 14 | MOR ag counter=0;HTR2A ag conf=-1
COc1ccc(-c2cc(C(=O)N(C)CC(=O)Nc3ccccc3C(F)(F)F)c3ccccc3n2)cc1OC | 22 | -1 | 67* | 14 | 7 | 31* | 2 | 12 | 34* | 49* | 8 | 9
Cc1ccc(-c2nnc(Nc3ccc4c(c3)OCO4)c3ccccc23)cc1S(N)(=O)=O | 0 | 2 | 8 | 0 | 15* | 33* | 6 | 15 | x | x | x | x | MOR ag counter=0;HTR2A ag conf=4
Cc1ccc(NC(=S)Nc2ccc(-c3nnc4n3CCCCC4)cc2)cc1C | 6 | x | 1 | x | x | x | x | x | x | x | x | x
O=C(CN1C(=O)/C(=C2\SC(=S)N(C3CCS(=O)(=O)C3)C2=O)c2ccccc21)Nc1ccccc1 (centres undefined) | 0 | 2 | -19 | 12 | -4 | 5 | x | x | x | x | x | x
C=CCn1c(=O)c2ccccc2n2c(SC(C)C(N)=O)nnc12 (centres undefined) | 1 | 0 | 1 | 0 | 1 | 2 | x | x | x | x | x | x
O=C(/C=C/c1ccc(Cl)cc1Cl)NCCSCc1ccccc1 | 4 | 0 | 2 | -16 | -6 | 2 | x | x | x | x | x | x
Cc1nc(-c2cccc(NC(=O)c3ccc(Cl)c(S(=O)(=O)N4CCCC4)c3)c2)cs1 | 11 | -1 | 62* | x | -3 | 31* | 4 | -12 | 26* | 45 | 10 | 6
Cc1ccc2nc(SCC(=O)N3CCCc4ccccc43)nc(=O)n2c1 | 2 | -2 | -14 | -4 | -1 | 9 | x | x | x | x | x | x
COc1ccc(S(=O)(=O)Nc2cccc(S(=O)(=O)N3CCCCCC3)c2)cc1 | 7 | 3 | -22 | 2 | -5 | 3 | x | x | x | x | x | x
CCOC(=O)c1ccc2ncc(C(=O)OCC)c(Nc3ccc(N4CCOCC4)cc3)c2c1 | 10 | 1 | 57* | -2 | 3 | 48* | 3 | 48* | 36* | 57* | 6 | 3
CN1OC[C@@H]2CN(C(=O)c3ccc([N+](=O)[O-])cc3)[C@H](c3ccccc3Br)C[C@@H]21 | 0 | x | -28 | x | x | x | x | x | x | x | x | x
COc1ccc(COc2cc(-c3cccc(OC)c3)nc3ccc(NC(=O)c4cccnc4)cc23)cc1 | 12 | -2 | 69* | 30 | -7 | 33* | 2 | 13 | 35* | 47 | 6 | 8

High-throughput results: PubChem, several laboratories
